This note sets out measurements from ChEMBL document CHEMBL4393719, “Tetrahydro-3-benzazepines with fluorinated side chains as NMDA and σ1 receptor antagonists: Synthesis, receptor affinity, selectivity and antiallodynic activity” (Eur J Med Chem, 2019).

As usually defined, the Ki is a measure of affinity in units of concentration, obtained from inhibition or displacement. A high value points to weaker binding. The term EC50 denotes the midpoint of the concentration-response curve. Higher therefore signals weaker potency. For orientation: IC50 means the concentration needed to halve the response being measured. Read a high IC50 as weaker potency. The term inhibition denotes the drop in the measured response relative to a control, in per cent.

Series [1] in a line: Displacement of [3H] ifenprodil from GluN2B/GluN1a (unknown origin) expressed in mouse L(tk-) cell membranes incubated for 120 mins by scintillation counting method. Details: species or system Homo sapiens. In short, it runs like this: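 Membranes from mouse L(tk-) cells co-transfected with dexamethasone-inducible GluN1a/GluN2B (1:5), induced 24 h with 4 μM dexamethasone plus 4 μM ketamine.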

The target of series [2] is Kappa-type opioid receptor (Homo sapiens, UniProt P41145). Briefly: Inhibition of KOR (unknown origin).
Sequence of Kappa-type opioid receptor (P41145 whole entry): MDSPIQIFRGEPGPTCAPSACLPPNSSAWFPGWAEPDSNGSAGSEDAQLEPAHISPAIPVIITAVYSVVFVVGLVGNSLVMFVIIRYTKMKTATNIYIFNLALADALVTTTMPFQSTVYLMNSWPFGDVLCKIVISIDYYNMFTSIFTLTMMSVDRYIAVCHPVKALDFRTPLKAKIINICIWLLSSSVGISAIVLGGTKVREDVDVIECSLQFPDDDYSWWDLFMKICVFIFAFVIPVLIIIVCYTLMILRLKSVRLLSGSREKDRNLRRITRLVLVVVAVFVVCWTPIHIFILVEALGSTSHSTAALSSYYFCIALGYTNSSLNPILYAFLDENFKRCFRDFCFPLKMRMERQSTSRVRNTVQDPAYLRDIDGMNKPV
The next series deals with Mu-type opioid receptor (Homo sapiens, UniProt P35372). In words: Agonist activity at MOR (unknown origin) by cAMP assay. Format: functional.
Sequence of Mu-type opioid receptor (P35372 whole entry): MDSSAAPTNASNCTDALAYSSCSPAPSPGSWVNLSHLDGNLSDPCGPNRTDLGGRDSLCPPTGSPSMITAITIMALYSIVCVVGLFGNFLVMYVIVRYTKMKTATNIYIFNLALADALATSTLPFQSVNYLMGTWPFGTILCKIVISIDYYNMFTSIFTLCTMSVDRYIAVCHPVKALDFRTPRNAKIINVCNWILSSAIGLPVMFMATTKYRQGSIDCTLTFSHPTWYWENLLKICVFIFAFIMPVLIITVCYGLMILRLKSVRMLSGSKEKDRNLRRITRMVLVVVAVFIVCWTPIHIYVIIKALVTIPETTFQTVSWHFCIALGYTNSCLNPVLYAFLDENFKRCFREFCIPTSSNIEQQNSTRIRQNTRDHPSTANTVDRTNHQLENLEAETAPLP
In series [3] the target is Voltage-gated inwardly rectifying potassium channel KCNH2 (Homo sapiens, UniProt Q12809). In words: Inhibition of human ERG expressed in CHO cells at -80 mV holding potential by automated patch clamp electrophysiology assay. It is filed as cell-based. Background: Patch clamp records ionic current or voltage across a cell membrane.
Sequence of Voltage-gated inwardly rectifying potassium channel KCNH2 (Q12809 whole entry): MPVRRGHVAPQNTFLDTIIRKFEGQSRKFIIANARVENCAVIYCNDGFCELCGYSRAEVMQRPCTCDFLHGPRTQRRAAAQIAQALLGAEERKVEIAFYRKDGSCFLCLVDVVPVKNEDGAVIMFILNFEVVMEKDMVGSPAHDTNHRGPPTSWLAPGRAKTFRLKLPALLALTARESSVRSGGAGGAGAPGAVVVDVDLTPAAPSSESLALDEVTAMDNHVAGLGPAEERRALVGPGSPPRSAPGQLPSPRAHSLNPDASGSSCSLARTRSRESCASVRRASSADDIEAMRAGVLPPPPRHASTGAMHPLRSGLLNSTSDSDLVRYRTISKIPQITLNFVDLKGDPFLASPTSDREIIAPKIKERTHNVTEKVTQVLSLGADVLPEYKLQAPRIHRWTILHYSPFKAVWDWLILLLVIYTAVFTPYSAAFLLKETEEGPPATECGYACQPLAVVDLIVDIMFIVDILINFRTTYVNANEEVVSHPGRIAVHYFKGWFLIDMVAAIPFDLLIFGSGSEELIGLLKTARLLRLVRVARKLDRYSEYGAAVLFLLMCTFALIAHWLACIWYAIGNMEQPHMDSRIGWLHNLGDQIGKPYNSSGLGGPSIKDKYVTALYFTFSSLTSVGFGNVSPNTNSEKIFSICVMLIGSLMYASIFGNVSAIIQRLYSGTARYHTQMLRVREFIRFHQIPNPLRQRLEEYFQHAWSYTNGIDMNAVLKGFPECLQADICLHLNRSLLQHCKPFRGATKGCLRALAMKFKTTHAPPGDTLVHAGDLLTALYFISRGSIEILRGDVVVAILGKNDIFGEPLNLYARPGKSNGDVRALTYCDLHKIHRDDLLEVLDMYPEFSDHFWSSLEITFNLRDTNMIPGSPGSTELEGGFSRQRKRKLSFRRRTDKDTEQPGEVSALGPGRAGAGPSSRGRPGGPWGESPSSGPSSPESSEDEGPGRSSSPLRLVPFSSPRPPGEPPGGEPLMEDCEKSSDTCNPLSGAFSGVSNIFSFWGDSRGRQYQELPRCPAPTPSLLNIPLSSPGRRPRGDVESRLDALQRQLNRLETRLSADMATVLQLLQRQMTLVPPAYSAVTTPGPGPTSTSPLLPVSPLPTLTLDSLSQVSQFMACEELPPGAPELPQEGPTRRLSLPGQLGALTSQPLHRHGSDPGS
The target in series [4] is Sodium-dependent serotonin transporter (Homo sapiens) (UniProt P31645). Briefly: Displacement of [3H]imipramine from human serotonin transporter at 1 uM after 30 mins by scintillation counting method relative to control. In short, it runs like this:
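Human SERT-enriched membranes (3.5 μg) incubated 30 min at 27 °C with 3 nM [3H]imipramine in Tris-HCl/120 mM NaCl/5 mM KCl pH 7.4, 0.1% DMSO; 200 μM imipramine for nonspecific binding. Compound at 1 μM; displacement after filtration.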
For orientation: Displacement assays read how much labelled ligand stays bound in the presence of the test substance.

Series [5] has as its target 5-hydroxytryptamine receptor 1A (Homo sapiens) (UniProt P08908). In words: Displacement of [3H]8-OH-DPAT from human 5HT1A receptor at 1 uM incubated for 2 hrs scintillation counting method relative to control. The procedure, abridged:
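Human 5-HT1A-enriched membranes (10 μg), 2 nM [3H]-8-OH-DPAT, 50 mM Tris-HCl/5 mM MgCl2 pH 7.4, 0.1% DMSO final, 2 h at 37 °C; 10 μM 5-HT for nonspecific binding. Compound at 1 μM; radioligand displacement read after GF/C filtration.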

Series [6] deals with 5-hydroxytryptamine receptor 2B (Homo sapiens) (UniProt P41595). In words: Displacement of [3H]-LSD from recombinant human 5HT2B receptor at 1 uM after 30 mins by scintillation counting method relative to control. The procedure, abridged: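 Human 5-HT2B-enriched membranes (5 µg), 1 nM [3H]LSD in 50 mM Tris-HCl, 4 mM CaCl2, 1% ascorbic acid, pH 7.4, 0.1% DMSO; 30 min, 37 °C; 50 µM 5-HT for nonspecific binding. Single 1 µM compound concentration; displacement after filtration.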
Sequence of 5-hydroxytryptamine receptor 2B (Homo sapiens) (P41595 whole entry): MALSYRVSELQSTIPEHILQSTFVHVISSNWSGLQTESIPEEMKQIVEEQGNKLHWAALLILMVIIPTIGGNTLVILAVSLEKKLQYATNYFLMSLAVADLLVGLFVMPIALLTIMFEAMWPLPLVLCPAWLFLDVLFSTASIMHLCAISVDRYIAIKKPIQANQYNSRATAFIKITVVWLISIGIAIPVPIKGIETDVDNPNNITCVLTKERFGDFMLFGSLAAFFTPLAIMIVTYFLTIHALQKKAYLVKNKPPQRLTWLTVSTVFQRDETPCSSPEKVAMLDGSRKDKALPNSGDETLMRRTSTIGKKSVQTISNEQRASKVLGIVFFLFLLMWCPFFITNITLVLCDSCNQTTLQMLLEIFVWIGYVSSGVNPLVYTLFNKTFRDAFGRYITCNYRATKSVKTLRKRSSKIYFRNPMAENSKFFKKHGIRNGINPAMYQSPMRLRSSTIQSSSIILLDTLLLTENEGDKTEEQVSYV

The target of series [7] is Alpha-1A adrenergic receptor (Homo sapiens) (UniProt P35348). Briefly: Displacement of [3H]prazosin from human adrenergic alpha1A receptor at 1 uM after 90 mins by scintillation counting method relative to control. The procedure, abridged:
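α1A adrenoceptor-enriched human membranes (10 µg), 0.2 nM [3H]prazosin in 50 mM HEPES, 5 mM MgCl2, 1 mM CaCl2, 0.2% BSA, pH 7.4; 90 min at 25 °C; 1 µM prazosin for nonspecific binding. Compound tested at 1 µM; bound ligand collected by filtration.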

Series [8] deals with Histamine H1 receptor (Homo sapiens) (UniProt P35367). Briefly: Displacement of [3H]pyrilamine from human recombinant histamine H1 receptor at 1 uM after 90 mins by scintillation counting method relative to control. In short, it runs like this:
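Human H1 receptor-enriched membranes (25 μg) with 2.4 nM [3H]pyrilamine in Na+/K+ phosphate buffer pH 7.4, 0.1% DMSO, 90 min, 25 °C; 10 μM triprolidine for nonspecific binding. Single 1 μM test concentration; filtration-based readout of displacement.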

A short description of series [9]: Drug metabolism in mouse liver microsomes at 1 uM incubated for 1 hr in presence of NADPH by UPLC-MS analysis. Format: ADME, Microsome. Particulars: read-out: Drug metabolism. The procedure, abridged:
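Liver microsomes, compound 1 µM, 37 °C for 1 h in 50 mM Na/K phosphate pH 7.4, 3 mM MgCl2, NADPH-regenerating system, CYP 0.3 nmol/mL. Aliquots at 0, 10, 20, 40, 60 min quenched with cold acetonitrile, supernatants by UPLC-MS/MS; % parent remaining at end reported. Terfenadine as positive control.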
(Liver microsomes are a subcellular fraction often used to study metabolism.)

For the next series, the target named is CYP2D6 (Homo sapiens, UniProt P10635). Briefly: Inhibition of recombinant human CYP2D6 at 1 uM by fluorescence probe substrate-based flurometric analysis. It is filed as ADME.
Sequence of CYP2D6 (P10635 whole entry): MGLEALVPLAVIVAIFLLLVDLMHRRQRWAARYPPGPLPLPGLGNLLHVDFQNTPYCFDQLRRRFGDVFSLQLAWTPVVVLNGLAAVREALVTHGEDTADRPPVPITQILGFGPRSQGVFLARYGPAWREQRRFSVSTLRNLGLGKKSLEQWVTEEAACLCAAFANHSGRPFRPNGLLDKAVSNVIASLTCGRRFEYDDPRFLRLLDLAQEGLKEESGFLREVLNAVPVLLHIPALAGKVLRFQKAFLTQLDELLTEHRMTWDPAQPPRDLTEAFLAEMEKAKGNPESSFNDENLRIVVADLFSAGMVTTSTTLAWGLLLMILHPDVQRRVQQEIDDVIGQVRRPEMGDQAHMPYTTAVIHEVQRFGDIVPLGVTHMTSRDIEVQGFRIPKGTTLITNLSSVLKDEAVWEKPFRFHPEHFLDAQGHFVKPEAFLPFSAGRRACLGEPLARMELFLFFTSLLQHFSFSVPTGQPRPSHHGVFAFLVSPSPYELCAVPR
The subject of a further series is Mus musculus. In words: Antiallodynic activity in CD-1 mouse model of capsaicin-induced mechanical allodynia assessed as increase in paw withdrawal threshold at 8 mg/kg, sc administered 30 mins before capsaicin addition and measured after 15 mins by von-Frey test. Format: functional, organism-based. In short, it runs like this:
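Female CD-1 mice given compound or HPMC vehicle sc 30 min before intraplantar capsaicin (1 µg in 20 µL, 1% DMSO). 15 min later, electronic von Frey punctate stimulus (0.5 g) at least 5 mm from injection site; paw withdrawal latency, three trials 30 s apart, 50 s cutoff. % antiallodynic effect = [(LTD−LTS)/(CT−LTS)]×100; 6-8 mice per group, ANOVA with Bonferroni.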

Series [10] deals with HepG2. Briefly: Cytotoxicity against human HepG2 assessed as reduction in cell viability at 1 to 100 uM after 20 hrs by MTT assay. Format: cell-based. To be noted: hepg2, 20 h. In short, it runs like this: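 HepG2 cells, 3 x 10^4/well, grown 24 h in MEM/10% FBS, then exposed 20 h in serum-free medium to compound at 1, 10, 100 µM (from DMSO solutions). MTT 0.5 mg/mL for 4 h, formazan dissolved in DMSO, OD 550 nm. IC50 taken as lowest concentration giving ≥50% cytotoxicity versus untreated cells; duplicates in two assays (n = 4).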

The test system of series [11] is HepG2. Briefly: Cytotoxicity against human HepG2 assessed as reduction in cell viability at 1 to 100 uM after 20 hrs by neutral red uptake assay. It is filed as cell-based. Particulars: hepg2, 20 h. In short, it runs like this:
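HepG2 seeded 3 x 10^4/well, 24 h, then 20 h serum-free exposure at 1, 10 or 100 µM. Neutral red 50 µg/mL for 3 h, washed, dye extracted with 50% ethanol/1% acetic acid, OD 550 nm. IC50 assigned as lowest concentration reaching ≥50% cytotoxicity against untreated cells; n = 4 (duplicate, two assays).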

For series [12], the target named is Sodium-dependent dopamine transporter (Homo sapiens) (UniProt Q01959). Briefly: Displacement of [3H]GBR12935 from human DAT at 1 uM after 120 mins by scintillation counting method relative to control. In short, it runs like this: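 DAT-enriched human membranes (5 µg), 2 nM [3H]GBR12935 in 50 mM Tris-HCl/100 mM NaCl pH 7.4, 0.1% DMSO, 120 min at 4 °C; 10 µM GBR12909 for nonspecific binding. Compound at 1 µM; displacement measured after filtration.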

Series [13] can be described thus: Stability of compound in aqueous HCl solution at pH 2 after 24 hrs by HPLC analysis. Format: physicochemical. Particulars: buffer, pH 2, 24 h. In short, it runs like this:
(§1)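 Compound (25 μL of 10 mM DMSO stock) added to 1 mL aqueous buffered solution, pH 2 or pH 7.4, stirred 24 h at room temperature, analyzed by HPLC-MS; deemed stable if peak area remained 95–105%.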

Series [14] can be described thus: Stability of compound in phosphate buffer at pH 7.4 after 24 hrs by HPLC analysis. Format: physicochemical. To be noted: pH 7.4, 24 h. In short, it runs like this: as §1
The species entered for a further series is Sus scrofa. To be noted: at 1 µM.

SMILES strings stand for the structures. Activity calls are given as the source filed them.

Sequence of Alpha-1A adrenergic receptor (Homo sapiens) (P35348 whole entry): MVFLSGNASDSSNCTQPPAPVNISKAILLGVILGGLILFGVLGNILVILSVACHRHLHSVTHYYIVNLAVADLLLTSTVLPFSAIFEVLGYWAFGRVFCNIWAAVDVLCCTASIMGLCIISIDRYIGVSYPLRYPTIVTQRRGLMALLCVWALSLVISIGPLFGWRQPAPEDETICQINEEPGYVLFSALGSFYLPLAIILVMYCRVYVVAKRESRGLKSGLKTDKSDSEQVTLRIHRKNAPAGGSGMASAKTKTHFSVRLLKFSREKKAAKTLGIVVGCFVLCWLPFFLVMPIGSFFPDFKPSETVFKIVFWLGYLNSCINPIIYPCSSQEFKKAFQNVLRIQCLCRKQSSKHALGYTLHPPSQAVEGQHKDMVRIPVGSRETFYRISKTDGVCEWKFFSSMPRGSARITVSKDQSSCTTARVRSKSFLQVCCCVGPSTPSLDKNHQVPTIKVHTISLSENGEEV
Sequence of 5-hydroxytryptamine receptor 1A (Homo sapiens) (P08908 whole entry): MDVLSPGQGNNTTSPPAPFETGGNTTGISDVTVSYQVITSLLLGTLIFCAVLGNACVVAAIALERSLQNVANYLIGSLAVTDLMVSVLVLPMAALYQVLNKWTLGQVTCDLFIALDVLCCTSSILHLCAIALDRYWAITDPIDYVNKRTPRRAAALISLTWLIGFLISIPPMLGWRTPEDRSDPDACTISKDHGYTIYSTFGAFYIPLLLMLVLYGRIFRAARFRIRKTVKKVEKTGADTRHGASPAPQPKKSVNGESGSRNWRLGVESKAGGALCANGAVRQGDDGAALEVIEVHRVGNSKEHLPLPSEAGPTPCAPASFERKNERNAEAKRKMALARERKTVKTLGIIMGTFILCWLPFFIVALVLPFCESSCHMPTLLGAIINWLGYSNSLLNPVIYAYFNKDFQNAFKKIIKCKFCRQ
Sequence of Histamine H1 receptor (Homo sapiens) (P35367 whole entry): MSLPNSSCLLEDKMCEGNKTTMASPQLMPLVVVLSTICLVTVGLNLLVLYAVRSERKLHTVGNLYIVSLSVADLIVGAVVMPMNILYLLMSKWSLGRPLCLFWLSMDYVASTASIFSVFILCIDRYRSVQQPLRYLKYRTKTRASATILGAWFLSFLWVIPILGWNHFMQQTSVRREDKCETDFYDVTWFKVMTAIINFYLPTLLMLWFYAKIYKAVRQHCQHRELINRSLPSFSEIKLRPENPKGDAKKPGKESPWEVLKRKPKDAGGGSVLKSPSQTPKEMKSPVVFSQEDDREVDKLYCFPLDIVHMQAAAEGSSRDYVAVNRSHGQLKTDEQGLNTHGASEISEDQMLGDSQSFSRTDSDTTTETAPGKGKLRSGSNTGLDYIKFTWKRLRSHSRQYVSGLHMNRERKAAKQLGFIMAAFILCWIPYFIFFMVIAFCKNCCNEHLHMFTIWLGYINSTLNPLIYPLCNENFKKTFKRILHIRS
Sequence of Sodium-dependent serotonin transporter (Homo sapiens) (P31645 whole entry, looked up): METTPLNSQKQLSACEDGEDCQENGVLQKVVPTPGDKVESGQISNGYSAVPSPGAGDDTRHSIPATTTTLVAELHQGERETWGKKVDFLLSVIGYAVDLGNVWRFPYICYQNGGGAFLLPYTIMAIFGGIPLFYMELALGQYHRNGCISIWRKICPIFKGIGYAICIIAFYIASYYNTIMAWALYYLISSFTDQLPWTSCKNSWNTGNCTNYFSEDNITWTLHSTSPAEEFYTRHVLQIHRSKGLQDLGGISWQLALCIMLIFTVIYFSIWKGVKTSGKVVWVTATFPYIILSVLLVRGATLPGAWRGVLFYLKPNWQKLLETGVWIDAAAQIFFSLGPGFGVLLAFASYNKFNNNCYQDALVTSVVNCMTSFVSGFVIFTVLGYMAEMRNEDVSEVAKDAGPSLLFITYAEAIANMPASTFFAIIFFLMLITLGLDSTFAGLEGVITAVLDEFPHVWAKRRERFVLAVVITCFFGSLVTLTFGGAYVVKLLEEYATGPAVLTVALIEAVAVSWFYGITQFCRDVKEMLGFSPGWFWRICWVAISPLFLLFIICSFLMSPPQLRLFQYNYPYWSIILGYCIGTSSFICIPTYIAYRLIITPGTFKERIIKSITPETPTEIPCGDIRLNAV

With `COc1ccc2c(c1)CCN(CCC(F)Cc1ccccc1)CC2` (stereo not drawn), the inhibitory constant (Ki) in [1] is 0.12 µM; in [2] it was over 1 µM. Also, at Mu-type opioid receptor, the EC50 is over 10 µM. This molecule also returned an IC50 in series [3] of 0.553 µM. The inhibition is under 50% in series [4]; 70% in [5]; under 50% in [6]; under 50% in [7]; under 50% in series [8]; under 50% in [12]. Further, in the series filed under Sus scrofa, the inhibition stood at 21%. The metabolised at 1 h, 1 µM in series [9] was 100%. The inhibition at 1 µM on CYP2D6 came to 55%. The result in the series on Mus musculus was Active. The Activity result in the series on HepG2 [10] and in the series with HepG2 [11] was “Toxic” each time. Moreover, the Stability result in series [13] and in series [14] was “Stable” in each case.
